Rows were chosen to be rich in hits. Some 3.5% of all compounds tested hit in one or more screens of this group.
RGS4 pot = RGS4 potentiators or activators, primary screen, cell-based, HEK293 M3R inducible RGS4, calcium flux; carbachol calcium flux Fluo4; stronger effect = lower value; AID 463111, 2010; B-score at 10 µM; 310,000 tested, 0.92% active;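 active means B-score of the integrated calcium signal more than 4 SD below the library mean, with starting fluorescence not abnormally high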;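 further: negative B-score means reduced calcium response which marks RGS4 activation or potentiation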
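Detection: kinetic calcium fluorescence imaging with Fluo4-AM dye, 2 µM / Material: HEK293 cells with stable M3R and inducible RGS4 / Schedule: recording 10 s baseline at 1 Hz, 100 s post-agonist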
MrgX1 antagonist = antagonists of human MrgX1 receptor, primary screen, HEK293 cells, Fluo-4 calcium flux; Mas-related G-protein coupled receptor member X1 (Homo sapiens), Q96LB2; BAM8-22 antagonism; stronger effect = lower value; B-score at 10 µM; 310,000 tested, 1.3% active; AID 588676, 2011;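 active means calcium-response B-score plate-corrected more than 3 library SD below zero, starting fluorescence within 5 deviations, no agonist response on first addition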;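 further: peak minus trough fluorescence over baseline after final BAM8-22 challenge near maximal dose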
Target sequence (Q96LB2 whole entry, looked up): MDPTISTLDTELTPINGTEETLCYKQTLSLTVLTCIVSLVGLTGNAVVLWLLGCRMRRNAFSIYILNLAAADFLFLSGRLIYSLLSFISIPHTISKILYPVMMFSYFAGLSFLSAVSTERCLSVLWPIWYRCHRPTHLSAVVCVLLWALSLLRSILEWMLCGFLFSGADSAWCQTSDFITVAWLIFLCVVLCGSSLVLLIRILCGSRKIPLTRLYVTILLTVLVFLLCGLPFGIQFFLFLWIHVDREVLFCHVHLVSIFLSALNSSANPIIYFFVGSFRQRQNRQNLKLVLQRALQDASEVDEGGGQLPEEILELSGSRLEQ
MrgX1 allo act = positive allosteric modulators of MrgX1, primary screen, HEK293 cells, Fluo-4 calcium flux; Mas-related G-protein coupled receptor member X1 (Homo sapiens), Q96LB2; FDSS; stronger effect = higher value; B-score at 10 µM; 310,000 tested, 0.63% active;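 active means plate-corrected calcium response at least 3 library SD above typical, normal starting fluorescence, not activating the receptor alone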;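 further: compound read alongside a low EC10 to EC30 dose of BAM8-22 agonist; peak minus trough fluorescence over baseline measured at the second addition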
MrgX1 agonist = agonists of human MrgX1 receptor, primary screen, HEK293 cells, Fluo-4 calcium flux. Mas-related G-protein coupled receptor member X1 (Homo sapiens), Q96LB2. Fluo-4 calcium fluorescence, agonist mode; stronger effect = higher value. B-score at 10 µM. 310,000 tested, 0.44% active. AID 588627, 2011;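 active means calcium response B-score plate-corrected fluorescence ratio at least 3 library SD, with starting fluorescence B-score inside 5 SD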
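Material – MrgX1-expressing HEK293 cells · Input – 15,000 cells seeded per well · Dosing – compound as first of three additions · Times – overnight seeding, then 1 h dark dye loading · Measured by – kinetic Fluo-4 NW fluorescence of intracellular calcium · Read-out – B-scored fluorescence response ratio · Benchmarks – positive and negative control wells on each plate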
RGS4 block = RGS4 inhibitors, primary screen, cell-based, HEK293 M3R inducible RGS4, calcium flux | Fluo-4 calcium flux; stronger effect = higher value; triggered by carbachol at its EC20 | B-score at 10 µM | 310,000 tested, 0.45% active;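 active means B-score, a plate-corrected calcium signal, over three deviations above library mean, with baseline fluorescence within five deviations of library mean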;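 further: RGS4 expression induced by doxycycline in cells with stable M3 receptor; B-score is computed from the integrated fluorescence ratio over baseline after carbachol; higher B-score means a larger calcium signal and so more RGS4 inhibition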
Target sequence (P49798 whole entry, looked up): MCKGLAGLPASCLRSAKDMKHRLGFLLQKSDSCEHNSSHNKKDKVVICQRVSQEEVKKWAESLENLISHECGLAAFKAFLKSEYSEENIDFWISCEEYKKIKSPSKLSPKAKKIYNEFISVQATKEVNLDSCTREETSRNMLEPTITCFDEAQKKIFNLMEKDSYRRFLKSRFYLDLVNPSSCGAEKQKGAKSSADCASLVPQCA
MrgX1 PAM conf = MrgX1 positive allosteric modulators, duplicate retest, confirmation, HEK293 cells, Fluo-4 calcium flux. AID 602413, 2012. 1,200 tested, 13% active. shares compounds with MrgX1 allo act. activation (ratio percentage), % at 10 µM. Fluo-4 calcium fluorescence, FDSS;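 active means ratio at least 3 SD above the weak peptide control, stable starting fluorescence, no direct agonism earlier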;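 further: compound followed by low BAM8-22 agonist challenge near EC20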
HEK293 Ca flux = nonspecific calcium signal in parental HEK293, confirmation, counter-screen for MrgX1 antagonist project, parental HEK293 cells, Fluo-4 calcium flux; shares compounds with MrgX1 antagonist; Fluo-4 calcium fluorescence, FDSS; fluorescence ratio F(max-min)/F0 at 10 µM; 4,000 tested, 2% active; AID 624111, 2012;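 active means duplicate-averaged calcium fluorescence ratio at least three times the standard deviation of buffer wells, a nonspecific response in parental cells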
HEK293 Ca counter = calcium response in parental HEK293 cells, primary screen, counter-screen for MrgX1 allosteric activator project, cell-based, Fluo-4 calcium flux, duplicate | fluorescence ratio F(max-min)/F0 at 10 µM | shares compounds with MrgX1 antagonist | 4,000 tested, 0.4% active | Fluo-4 fluorescence ratio; stronger effect = higher value;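 active means calcium fluorescence ratio, averaged over duplicates, at least 3 SD of the buffer-well ratio, meaning a nonspecific response in receptor-free cells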;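 further: untransfected parental HEK293 lacking MrgX1 used as counterscreen for MrgX1 allosteric activators; fluorescence change taken during the second addition on a kinetic imager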
HEK293 Ca cntr2 = calcium response in parental HEK293 cells, primary screen, counter-screen for MrgX1 agonist project, cell-based, Fluo-4 calcium flux, duplicate, agonist mode | shares compounds with MrgX1 antagonist | Fluo-4 calcium fluorescence (FDSS); stronger effect = higher value | fluorescence ratio F(max-min)/F0 at 10 µM | 4,000 tested, 8.7% active;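 active means calcium fluorescence ratio at least three times the spread of buffer wells, meaning a non-specific response in parental cells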
Starred values were filed as active, the others as inactive.

How did CCOC(=O)Cc1csc(NC(=O)c2ccc(Br)o2)n1 do in these assays?
RGS4 pot: inactive; MrgX1 antagonist: inactive; MrgX1 allo act: 16*; MrgX1 agonist: inactive; RGS4 block: inactive; MrgX1 PAM conf: inactive; HEK293 Ca flux: inactive; HEK293 Ca counter: inactive; HEK293 Ca cntr2: inactive

How did CCOC(=O)Cc1csc(NC(=O)COc2ccccc2OC)n1 do in these assays?
RGS4 pot: inactive; MrgX1 antagonist: inactive; MrgX1 allo act: 12*; MrgX1 agonist: inactive; RGS4 block: inactive; MrgX1 PAM conf: inactive; HEK293 Ca flux: inactive; HEK293 Ca counter: inactive; HEK293 Ca cntr2: inactive

How did CCCS(=O)(=O)N1CCN(Cc2c[nH]c3ccccc23)CC1 do in these assays?
RGS4 pot: inactive; MrgX1 antagonist: inactive; MrgX1 allo act: inactive; MrgX1 agonist: inactive; RGS4 block: inactive

Results for CCCCCNc1nc(-c2ccccc2)nc(-n2ccnc2)n1 ?
RGS4 pot: inactive; MrgX1 antagonist: inactive; MrgX1 allo act: 7.5*; MrgX1 agonist: inactive; RGS4 block: inactive; MrgX1 PAM conf: inactive; HEK293 Ca flux: inactive; HEK293 Ca counter: inactive; HEK293 Ca cntr2: inactive

Results for COc1cccc(CN2CCNC(=O)C2CC(=O)NCc2cc(C(C)C)no2)c1 (stereo unspecified) ?
RGS4 pot: inactive; MrgX1 antagonist: inactive; MrgX1 allo act: inactive; MrgX1 agonist: inactive; RGS4 block: inactive

Results for O=C(O)CN1CCCCC1 ?
RGS4 pot: inactive; MrgX1 antagonist: inactive; MrgX1 allo act: 9.7*; MrgX1 agonist: inactive; RGS4 block: inactive; MrgX1 PAM conf: inactive; HEK293 Ca flux: inactive; HEK293 Ca counter: inactive; HEK293 Ca cntr2: inactive

How did COc1cccc(C(=O)/C=C/Nc2ccc(S(=O)(=O)Nc3cc(OC)nc(OC)n3)cc2)c1 do in these assays?
RGS4 pot: inactive; MrgX1 antagonist: inactive; MrgX1 allo act: 20*; MrgX1 agonist: inactive; RGS4 block: inactive; MrgX1 PAM conf: inactive; HEK293 Ca flux: inactive; HEK293 Ca counter: inactive; HEK293 Ca cntr2: inactive

What do the screens show for `O=C(Nc1ccccc1N1CCOCC1)c1cccc(NS(=O)(=O)c2ccc(F)c(F)c2)c1`?
RGS4 pot: inactive; MrgX1 antagonist: inactive; MrgX1 allo act: 11*; MrgX1 agonist: inactive; RGS4 block: inactive; MrgX1 PAM conf: inactive; HEK293 Ca flux: inactive; HEK293 Ca counter: inactive; HEK293 Ca cntr2: inactive

Results for Cc1ccc(/C=C2\SC(N3CCCC3)=NC2=O)cc1 ?
RGS4 pot: inactive; MrgX1 antagonist: inactive; MrgX1 allo act: inactive; MrgX1 agonist: inactive; RGS4 block: inactive

Results for COc1ccc(NC(=O)CCN2C(=O)C3C4CCC(C4)C3C2=O)cc1 (stereo unspecified) ?
RGS4 pot: inactive; MrgX1 antagonist: inactive; MrgX1 allo act: inactive; MrgX1 agonist: inactive; RGS4 block: inactive

Results for COc1ccc2oc(C(=O)N(Cc3ccco3)Cc3cccs3)c(C)c2c1 ?
RGS4 pot: inactive; MrgX1 antagonist: inactive; MrgX1 allo act: inactive; MrgX1 agonist: inactive; RGS4 block: inactive

What do the screens show for `COc1ccc(/C=C2\SC(=O)N(CC(=O)Nc3ccc(F)cc3)C2=O)cc1O`?
RGS4 pot: inactive; MrgX1 antagonist: inactive; MrgX1 allo act: inactive; MrgX1 agonist: inactive; RGS4 block: inactive

Results for C/C(=N\NC(=O)c1nc2ccccn2c1C)c1cc2ccccc2o1 ?
RGS4 pot: inactive; MrgX1 antagonist: inactive; MrgX1 allo act: inactive; MrgX1 agonist: inactive; RGS4 block: inactive

Results for O=C(c1ccco1)N1CCN(Cc2nc3ccccc3c(=O)n2-c2ccc(F)cc2)CC1 ?
RGS4 pot: inactive; MrgX1 antagonist: inactive; MrgX1 allo act: inactive; MrgX1 agonist: inactive; RGS4 block: inactive

What do the screens show for `Cc1ccc(C(=O)NNC(=O)c2cccc(S(=O)(=O)N3CCN(c4ccccc4)CC3)c2)cc1`?
RGS4 pot: inactive; MrgX1 antagonist: inactive; MrgX1 allo act: inactive; MrgX1 agonist: inactive; RGS4 block: inactive

What do the screens show for `C/C(=C\C(=O)C(F)(F)F)Nc1ccc(C)cc1`?
RGS4 pot: inactive; MrgX1 antagonist: inactive; MrgX1 allo act: 7.7*; MrgX1 agonist: inactive; RGS4 block: inactive; MrgX1 PAM conf: 13%*; HEK293 Ca flux: inactive; HEK293 Ca counter: inactive; HEK293 Ca cntr2: inactive

Results for COc1ccccc1CC(=O)N(CCC1=CCCCC1)c1c(N)n(Cc2ccccc2)c(=O)[nH]c1=O ?
RGS4 pot: inactive; MrgX1 antagonist: inactive; MrgX1 allo act: inactive; MrgX1 agonist: inactive; RGS4 block: inactive

Results for COc1ccc(OC)c(-c2csc(NC(=O)Cc3cccs3)n2)c1 ?
RGS4 pot: inactive; MrgX1 antagonist: inactive; MrgX1 allo act: 7.2*; MrgX1 agonist: inactive; RGS4 block: inactive; MrgX1 PAM conf: inactive; HEK293 Ca flux: inactive; HEK293 Ca counter: inactive; HEK293 Ca cntr2: inactive

Results for O=S(=O)(NC(=S)NC1CCCCC1)c1ccc(Br)cc1 ?
RGS4 pot: inactive; MrgX1 antagonist: inactive; MrgX1 allo act: 28*; MrgX1 agonist: inactive; RGS4 block: inactive; MrgX1 PAM conf: 25%*; HEK293 Ca flux: inactive; HEK293 Ca counter: inactive; HEK293 Ca cntr2: inactive

What do the screens show for `CC1CCN(C(=O)c2ccc(-c3ccccc3Cl)o2)CC1`?
RGS4 pot: inactive; MrgX1 antagonist: inactive; MrgX1 allo act: 7.6*; MrgX1 agonist: inactive; RGS4 block: inactive; MrgX1 PAM conf: inactive; HEK293 Ca flux: inactive; HEK293 Ca counter: inactive; HEK293 Ca cntr2: inactive

Results for CC1=NN(C(=O)CCc2ccccc2)C(O)(c2ccncc2)C1 (stereo unspecified) ?
RGS4 pot: inactive; MrgX1 antagonist: inactive; MrgX1 allo act: inactive; MrgX1 agonist: inactive; RGS4 block: inactive

Compound activity (PubChem BioAssay)
